Reference: ChEMBL document CHEMBL2150869, “Superpotent [Dmt¹] dermorphin tetrapeptides containing the 4-aminotetrahydro-2-benzazepin-3-one scaffold with mixed μ/δ opioid receptor agonistic properties” (J Med Chem, 2011)
pEC50, pIC50, pKi: −log10 of the molar value. Activity calls are given as the source filed them. The calls are words filed in the database; no cut-off is given here. Where a SMILES comes first, the peptide text is derived from it. [ ]: non-standard residue; d: D form. Dmt = Cc1cc(O)cc(C)c1C[C@H](N)C(=O)O; dNMeA = CN[C@H](C)C(=O)O; Sar = CNCC(=O)O

How the values were obtained:
[1] = biological target: T1, Opioid receptors; mu and delta (Mus musculus, UniProt P42866+P32300); test: Agonist activity at MOR/DOR in NMRI mouse frontal cortex assessed as reduction in spinal cord network activity by electrophysiology assay; type: functional, tissue-based
In short: (§1)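 Primary neuronal networks from frontal cortex or spinal cord grown on microelectrode array neurochips for 4 weeks to 3 months. Accumulating concentrations from 1 fM to 100 μM (nine steps), each recorded for 1 h at 37 °C, pH 7.4. Spike rate and burst duration taken from the last 30 min stable phase in 60 s bins. EC50 obtained by logistic dose-response fitting.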

Mu-type opioid receptor [2] = biological target: Mu-type opioid receptor (Rattus norvegicus, UniProt P33535); test: Displacement of [3H]naloxone from MOR in rat brain homogenates by liquid scintillation counting; type: tissue-based
[3] = biological target: Kappa-type opioid receptor (Homo sapiens, UniProt P41145); test: Displacement of [3H]diprenorphine from human KOR expressed in HEK293 cell membrane by liquid scintillation counting; type: cell membranes
[4] = biological target: T2, Delta-type opioid receptor (Homo sapiens, UniProt P41143); test: Agonist activity at human DOR expressed in HEK293 cell membrane assessed as inhibition of forskolin-induced cAMP accumulation by liquid scintillation counting; type: functional, cell membranes
In short: (§2)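 HEK293 cells stably expressing the μ- or δ-opioid receptor, prelabelled for 24 h with [3H]adenine. Cells treated with ligand (10 fM to 10 μM or 1 pM to 10 μM) plus 50 μM forskolin for 30 min at 37 °C. Read-out is [3H]cAMP over total [3H]adenine nucleotides by scintillation counting, given as percent of forskolin-stimulated accumulation.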

[5] = biological target: T2, Delta-type opioid receptor; test: Agonist activity at human DOR expressed in HEK293 cell membrane assessed as inhibition of forskolin-induced cAMP accumulation by liquid scintillation counting relative to control; type: functional, cell membranes
Mu-type opioid receptor [6] = biological target: T3, Mu-type opioid receptor (Homo sapiens, UniProt P35372); test: Agonist activity at human MOR expressed in HEK293 cell membrane assessed as inhibition of forskolin-induced cAMP accumulation by liquid scintillation counting relative to control; type: functional, cell membranes
[7] = biological target: T2, Delta-type opioid receptor; test: Agonist activity at human DOR expressed in HEK293 cells assessed as stimulation of ERK1/2 phosphorylation at 1 uM after 2 mins by Western blotting; type: functional, cell-based
In short: (§3)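 HEK293 cells stably expressing the μ- or δ-opioid receptor, serum-starved 16 h, then exposed to ligand at 37 °C for the indicated times. Whole lysates run on 10% SDS-PAGE and immunoblotted for phospho-ERK1/2, with the blot reprobed for total ERK as loading control. Three independent experiments.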

Rattus norvegicus = species: Rattus norvegicus; test: Selectivity index, ratio of EC50 for rat brain DOR to EC50 for rat brain MOR by cAMP accumulation assay
[8] = biological target: T2, Delta-type opioid receptor; test: Displacement of [3H]diprenorphine from human DOR expressed in HEK293 cell membrane by liquid scintillation counting; type: cell membranes
In short: (§4)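 Membranes (20 μg) from HEK293 cells stably expressing μ- or δ-OR incubated with [3H]diprenorphine (3.75 nM) for 45 min at 30 °C in 50 mM Tris-HCl pH 7.5, 100 mM NaCl, 10 mM MgCl2. Nonspecific binding defined with 10 μM naloxone. Bound ligand collected by GF/C filtration and counted by liquid scintillation.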

[9] = biological target: T1, Opioid receptors; mu and delta; test: Agonist activity at MOR/DOR in NMRI mouse spinal cord assessed as reduction in spinal cord network activity by electrophysiology assay; type: functional; in short: as §1
[10] = biological target: Delta-type opioid receptor (Rattus norvegicus, UniProt P33533); test: Displacement of [3H]deltorphin2 from DOR in rat brain homogenates by liquid scintillation counting; type: tissue-based
Mu-type opioid receptor [11] = biological target: T3, Mu-type opioid receptor; test: Agonist activity at human MOR expressed in HEK293 cells assessed as stimulation of ERK1/2 phosphorylation at 1 uM after 2 mins by Western blotting; type: functional, cell-based; in short: as §3
Mu-type opioid receptor [12] = biological target: T3, Mu-type opioid receptor; test: Agonist activity at human MOR expressed in HEK293 cell membrane assessed as inhibition of forskolin-induced cAMP accumulation by liquid scintillation counting; type: functional, cell membranes; in short: as §2
[13] = biological target: Opioid receptors; mu and delta (Mus musculus) (UniProt P42866+P32300); test: Agonist activity at MOR/DOR in NMRI mouse frontal cortex or spinal cord networks assessed as reduction in spinal cord network activity by electrophysiology assay relative to gabapentin; type: functional, tissue-based; parameters: scale not given: the % may be the effect or the level left
Mu-type opioid receptor [14] = biological target: T3, Mu-type opioid receptor; test: Displacement of [3H]diprenorphine from human MOR expressed in HEK293 cell membrane by liquid scintillation counting; type: cell membranes; in short: as §4
Homo sapiens = species: Homo sapiens; test: Selectivity index, ratio of Ki for human DOR to Ki for human MOR by radioligand displacement assay; in short: as §4
Mu-type opioid receptor [15] = biological target: T3, Mu-type opioid receptor; test: Agonist activity at human MOR expressed in HEK293 cells assessed as stimulation of ERK1/2 phosphorylation at […] after 2 mins by Western blotting; type: functional, cell-based; in short: as §3

Sequence of Opioid receptors; mu and delta (Mus musculus) (P32300 whole entry, looked up): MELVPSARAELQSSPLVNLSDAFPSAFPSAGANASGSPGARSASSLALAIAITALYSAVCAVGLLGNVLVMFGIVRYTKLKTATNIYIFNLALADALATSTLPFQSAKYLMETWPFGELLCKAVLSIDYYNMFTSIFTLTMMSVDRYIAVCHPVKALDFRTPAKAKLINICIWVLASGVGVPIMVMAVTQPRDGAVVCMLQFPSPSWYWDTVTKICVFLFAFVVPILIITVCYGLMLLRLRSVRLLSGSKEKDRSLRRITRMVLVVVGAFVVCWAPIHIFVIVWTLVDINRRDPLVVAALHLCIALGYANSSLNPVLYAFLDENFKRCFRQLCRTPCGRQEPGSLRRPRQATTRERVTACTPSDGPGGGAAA
Sequence of Opioid receptors; mu and delta (Mus musculus) (P42866 whole entry, looked up): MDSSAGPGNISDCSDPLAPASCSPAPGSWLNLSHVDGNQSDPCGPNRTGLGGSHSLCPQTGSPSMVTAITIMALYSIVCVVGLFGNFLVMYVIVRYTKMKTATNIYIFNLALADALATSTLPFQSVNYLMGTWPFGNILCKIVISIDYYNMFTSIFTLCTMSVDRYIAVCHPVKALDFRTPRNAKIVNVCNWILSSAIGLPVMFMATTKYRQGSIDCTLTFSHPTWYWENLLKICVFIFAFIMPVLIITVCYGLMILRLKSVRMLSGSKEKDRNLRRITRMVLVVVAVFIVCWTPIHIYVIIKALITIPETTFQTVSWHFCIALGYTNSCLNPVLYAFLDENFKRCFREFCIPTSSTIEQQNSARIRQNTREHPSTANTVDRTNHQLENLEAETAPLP
Sequence of Kappa-type opioid receptor (P41145 whole entry): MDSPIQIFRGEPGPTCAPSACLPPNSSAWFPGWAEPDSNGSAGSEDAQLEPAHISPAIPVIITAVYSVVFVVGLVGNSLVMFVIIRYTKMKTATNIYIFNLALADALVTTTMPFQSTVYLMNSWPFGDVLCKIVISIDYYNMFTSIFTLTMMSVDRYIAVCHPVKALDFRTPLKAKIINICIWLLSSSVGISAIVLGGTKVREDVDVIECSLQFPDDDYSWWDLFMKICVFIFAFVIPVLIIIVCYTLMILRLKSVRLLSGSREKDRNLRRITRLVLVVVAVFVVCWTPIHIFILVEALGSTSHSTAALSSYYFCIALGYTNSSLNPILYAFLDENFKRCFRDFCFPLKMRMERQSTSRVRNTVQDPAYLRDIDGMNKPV
Sequence of Delta-type opioid receptor (Rattus norvegicus, UniProt P33533) (P33533 whole entry): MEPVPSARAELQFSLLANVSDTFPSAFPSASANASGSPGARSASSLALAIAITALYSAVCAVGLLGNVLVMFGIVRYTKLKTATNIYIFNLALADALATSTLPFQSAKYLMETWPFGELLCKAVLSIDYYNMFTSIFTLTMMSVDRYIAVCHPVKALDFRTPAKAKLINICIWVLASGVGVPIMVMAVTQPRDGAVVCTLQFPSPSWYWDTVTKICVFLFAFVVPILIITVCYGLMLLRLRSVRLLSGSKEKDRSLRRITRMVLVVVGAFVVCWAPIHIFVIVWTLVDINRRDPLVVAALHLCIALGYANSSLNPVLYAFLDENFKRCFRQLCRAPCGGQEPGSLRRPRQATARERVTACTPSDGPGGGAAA
Sequence of Mu-type opioid receptor (Rattus norvegicus, UniProt P33535) (P33535 whole entry): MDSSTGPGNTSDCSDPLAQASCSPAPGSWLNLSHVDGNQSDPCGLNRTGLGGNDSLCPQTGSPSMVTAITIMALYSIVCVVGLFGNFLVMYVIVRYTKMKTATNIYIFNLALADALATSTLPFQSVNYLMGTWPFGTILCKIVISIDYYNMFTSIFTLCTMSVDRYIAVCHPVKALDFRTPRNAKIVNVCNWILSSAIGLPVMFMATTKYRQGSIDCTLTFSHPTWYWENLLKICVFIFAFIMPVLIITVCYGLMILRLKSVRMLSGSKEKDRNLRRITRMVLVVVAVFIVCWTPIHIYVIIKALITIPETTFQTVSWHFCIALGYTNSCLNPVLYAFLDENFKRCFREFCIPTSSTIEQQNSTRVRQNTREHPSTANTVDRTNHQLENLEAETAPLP
T2 sequence (P41143 whole entry): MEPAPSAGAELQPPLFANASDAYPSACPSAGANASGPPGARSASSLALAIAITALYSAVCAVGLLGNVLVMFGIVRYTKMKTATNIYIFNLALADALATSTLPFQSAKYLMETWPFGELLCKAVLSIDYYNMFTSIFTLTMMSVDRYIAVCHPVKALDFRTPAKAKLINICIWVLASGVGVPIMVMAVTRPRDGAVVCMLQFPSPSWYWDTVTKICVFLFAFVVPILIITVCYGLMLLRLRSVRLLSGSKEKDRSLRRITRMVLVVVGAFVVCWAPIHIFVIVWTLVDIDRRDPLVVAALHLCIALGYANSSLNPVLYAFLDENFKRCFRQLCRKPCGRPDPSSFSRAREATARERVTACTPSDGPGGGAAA
T3 sequence (P35372 whole entry): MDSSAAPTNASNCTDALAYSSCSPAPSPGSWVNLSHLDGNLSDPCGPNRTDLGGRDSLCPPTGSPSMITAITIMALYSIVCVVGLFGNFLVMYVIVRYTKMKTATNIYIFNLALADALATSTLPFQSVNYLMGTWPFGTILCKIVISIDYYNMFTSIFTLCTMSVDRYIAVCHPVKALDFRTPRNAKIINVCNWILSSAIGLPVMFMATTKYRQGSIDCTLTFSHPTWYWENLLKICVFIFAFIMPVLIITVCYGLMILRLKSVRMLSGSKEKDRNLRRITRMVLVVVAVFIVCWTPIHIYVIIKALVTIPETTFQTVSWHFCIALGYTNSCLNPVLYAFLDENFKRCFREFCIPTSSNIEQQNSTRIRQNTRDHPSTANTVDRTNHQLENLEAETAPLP

Row | Compound | EC50 [1] | pIC50 (Mu-type opioid receptor [2]) | pKi [3] | pEC50 [4] | Emax [5] [%] | Emax (Mu-type opioid receptor [6]) [%] | Activity [7] | Ratio EC50 (Rattus norvegicus) | pKi [8] | EC50 [9] | pIC50 [10] | Activity (Mu-type opioid receptor [11]) | pEC50 (Mu-type opioid receptor [12]) | Activity [13] [%] | pKi (Mu-type opioid receptor [14]) | Ratio Ki (Homo sapiens) | Activity (Mu-type opioid receptor [15])
1 | C[C@H](C(=O)N[C@@H](Cc1ccccc1)C(=O)N(C)CC(N)=O)N(C)C(=O)[C@@H](N)Cc1ccc(O)cc1 (H-Y[dNMeA]F[Sar]-NH2) | 5 ×10⁻¹² M | 7.55 | < 3.00 | 6.02 | 74 | 77 | Active | 293 | < 5.00 | 1060 nM | 8.15 | Active | 8.48 | 3 | 5.96 | – | –
2 | Cc1cc(O)cc(C)c1C[C@H](N)C(=O)N(C)[C@H](C)C(=O)N[C@@H](Cc1ccccc1)C(=O)N(C)CC(N)=O (H-[Dmt][dNMeA]F[Sar]-NH2) | 1.29 ×10⁻¹³ M | 9.52 | < 3.00 | 5.36 | 72 | 71 | Active | 55700 | 6.89 | 2.87 ×10⁻¹⁰ M | 8.31 | Active | 10.10 | 1 | 7.22 | 2.2 | –
3 | Cc1cc(O)cc(C)c1C[C@H](N)C(=O)N(C)[C@H](C)C(=O)N[C@H]1Cc2ccccc2CN(CC(N)=O)C1=O | 1.61 ×10⁻¹⁵ M | 9.02 | < 3.00 | 10.80 | 61 | 72 | Active | 9.2 | 8.30 | 1.3 nM | 9.02 | – | 11.76 | 21 | 7.83 | 0.34 | Active
4 | C[C@H](C(=O)N[C@H]1Cc2ccccc2CN(CC(N)=O)C1=O)N1Cc2cc(O)ccc2C[C@H](N)C1=O | 5.67 ×10⁻⁷ M | 7.68 | < 3.00 | – | 79 | 78 | Active | – | 6.80 | 6.7 nM | 7.75 | – | 8.29 | 14 | 5.57 | 0.059 | Active
5 | Cc1cc(O)cc(C)c1C[C@H](N)C(=O)N[C@H](C)C(=O)N[C@H]1Cc2ccccc2CN(CC(N)=O)C1=O | – | – | < 3.00 | 9.77 | 66 | 78 | Active | 2.04 | 7.74 | – | – | Active | 10.08 | – | 6.77 | 0.106 | –
